Compounds with a hit are over-represented: about 2.2% of the library has one in this group of screens.
PHOSPHO1 inh – inhibitors of human PHOSPHO1 phosphatase. Q8TCT1. recombinant PHOSPHO1, absorbance phosphatase assay. inhibition, % at 13.3 µM. actives 1.1% (n = 290,000). AID 1565; in the data active = inhibition above about 60%
Target sequence (Q8TCT1 whole entry, looked up): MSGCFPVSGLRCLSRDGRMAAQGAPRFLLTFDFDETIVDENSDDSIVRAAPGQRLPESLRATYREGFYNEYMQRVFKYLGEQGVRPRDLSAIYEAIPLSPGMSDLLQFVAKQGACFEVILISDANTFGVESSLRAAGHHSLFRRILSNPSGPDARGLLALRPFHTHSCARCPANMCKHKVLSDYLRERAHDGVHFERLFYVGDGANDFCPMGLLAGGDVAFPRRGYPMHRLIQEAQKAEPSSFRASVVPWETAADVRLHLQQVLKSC
IMP-1 inhibitor – inhibitors of Pseudomonas aeruginosa IMP-1 metallo-beta-lactamase | AID 1556 | actives 0.45% (n = 290,000) | inhibition, % at 5.6 µM | purified IMP-1, nitrocefin hydrolysis, epi-absorbance fluorescence;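 active = inhibition above the mean plus 3 SD of all compounds in the same screening run, cut at about 4.5% in these data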;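 also: 0% = IMP-1 with DMSO and 100% = DMSO wells lacking enzyme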
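System: Purified recombinant IMP-1 metallo-beta-lactamase enzyme | Measured by: Fluorescence quenching readout, ex 480/em 530 nm | Replication: Singlicate | Incubation: 15 min preincubation plus 25 min reaction at 25 °C | Evaluation: Percent inhibition from optical density relative to buffer-blank wells | Benchmarks: DMSO with and without IMP-1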
PvdQ acylase – P. aeruginosa PvdQ acylase inhibition | purified PvdQ acylase, fluorescence plate reader | inhibition, % at 10 µM | actives 0.063% (n = 340,000); in the data active = inhibition above about 30%, passing the limit was not always enough;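 also: 0% = vehicle neutral wells and 100% = reference inhibitor wells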
VIM-2 inh – blocks Pseudomonas aeruginosa VIM-2 metallo-beta-lactamase; actives 0.89% (n = 290,000); inhibition, % at 5.6 µM; purified VIM-2, nitrocefin hydrolysis, epi-absorbance fluorescence; AID 1527;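 active = inhibition above the mean of all tested compounds plus 3 SD, cutoff set per screening run, cut at about 7.5% in these data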;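 also: red hydrolysis product quenches plate fluorescence so inhibitors raise well fluorescence; 0% = enzyme with DMSO and 100% = DMSO without enzyme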
Yeast superoxide – yeast age-related superoxide inhibition as caloric restriction mimetic; superoxide response (% of plate mean), % at 10 µM; S. cerevisiae aged cells, superoxide DHE fluorescence; stronger effect = lower value; actives 0.18% (n = 330,000);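 active = superoxide response under a set limit, about three screen SD below normal, cut at about 65% in these data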;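 also: yeast aged for seven days with compound at 30 °C before DHE staining; 100% = average MFI of all compound-treated wells on the plate with controls excluded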
Numbers without * were called inactive; x = no result shown.

SMILES	PHOSPHO1 inh	IMP-1 inhibitor	PvdQ acylase	VIM-2 inh	Yeast superoxide
O=C(O)c1ccc(Oc2ccc(S(=O)(=O)c3ccc(C(=O)O)c(C(=O)O)c3)cc2)cc1	34	-2	-2	0	97
COc1ccc(S(N)(=O)=O)cc1C(=O)NCCCN1CCN(c2ccc(C)cc2)CC1	-4	-3	-9	-1	91
O=C1C=C(c2ccc(C(=O)O)c(Cl)c2)C[C@@H](c2ccc3c(c2)OCO3)C1	x	x	-13	x	88
c1csc(-c2nn3c(Cn4cnc5ccccc54)nnc3s2)c1	83*	-4	-7	-2	97
COc1ccccc1CNC(=O)C(C)n1cccc1C(=O)c1ccccc1 (configuration not stated)	64*	-1	-11	-4	73
O=C1NC[C@@H](c2ccccc2)OC(=O)[C@@H](Cc2ccc(F)cc2)CC/C=C/C[C@@H]1CC(=O)N(CCO)Cc1ccccc1	x	x	-5	x	113
O=C(CCN1CCCC1=O)NC1CCCc2c1cnn2-c1ccc(F)cc1F (configuration not stated)	41	-6	-11	0	95
CCCCNC(=O)CCCn1c(=S)[nH]c2cc3c(cc2c1=O)OCO3	39	-2	-9	-1	98
O=C(Cc1ccc(-n2c(=O)c3ccccc3n(Cc3ccccc3Cl)c2=O)cc1)NCC1CCCO1 (configuration not stated)	40	4.8*	-3	-1	107
CC1CC(C)C(=O)C(C(CC2CC(=O)NC(=O)C2)OC(=O)CC(=O)c2ccccc2)C1 (configuration not stated)	x	x	-14	x	x
CCOC(=O)c1sc(NC(=O)CSc2n[nH]c(-c3ccccc3)n2)c(C#N)c1C	77*	-3	-15	-2	93
COc1cc(-c2ccc(NC(=O)CN3CCCCC3)c(OC)c2)ccc1NC(=O)CN1CCCCC1	x	-3	x	-3	x
CCOC(=O)c1ccc(NC(=O)CN2CCN(C(=O)c3ccco3)CC2)cc1	75*	-4	9	-5	105
Cc1cc(-c2ccccc2)nc(N2CCC(C(=O)NCC3CCCCC3)CC2)n1	x	-4	x	-1	x
Cc1cc(CN(C)C(=O)c2cc(COc3ccc(F)cc3Cl)on2)n[nH]1	60*	-3	2	-3	98
Cc1cc(O)c(/C=N/Nc2ccc(F)cc2)c(=O)o1	-100	-3	9	-4	105
CCOC(=O)c1ccc2c(c1)nc(SCC(=O)c1cc3ccccc3o1)n2CC	90*	3	-11	-4	107
CSc1nncc(/C(C)=N\Nc2ccccc2C)n1	95*	-4	-11	-6	92
O=C(O)c1ccc2c3c(ncnc13)-c1ccccc1C2=O	105*	-2	x	4	115
Cc1cc(C)c2c(c1)C1C=CCC1C(c1ccc(S(=O)(=O)N3CCOCC3)cc1)N2 (configuration not stated)	-35	5.8*	-5	-1	107
c1ccc2c(NCCc3c[nH]c4ccccc34)c3ccccc3nc2c1	20	-3	17	8.1*	105
CCOC(=O)C1(Cc2cccc(F)c2)CCN(C(=O)c2ccoc2C)CC1	63*	-4	-14	-2	109
CCCN(CCC)CCCNC(=O)c1cc2c(=O)[nH]c3ccccc3c2n1C	-16	-1	-11	8.9*	120
COc1ccc(-n2nc3c(N4CCC(C(=O)NCCc5ccccc5C)CC4)nnc(C)c3c2C)cc1	33	-3	2	-2	135
CSc1ccc(CC(=O)N2CCC(n3nccc3NC(=O)C3CC3)CC2)cc1	-4	-2	-10	-1	100
SMILES	PHOSPHO1 inh	IMP-1 inhibitor	PvdQ acylase	VIM-2 inh	Yeast superoxide
CC(O)CNc1cc(N)c([N+](=O)[O-])cc1[N+](=O)[O-] (configuration not stated)	4	-1	10	-2	94
N#CC(c1ccc(Cl)cc1)c1ncc(C(F)(F)F)cc1Cl (configuration not stated)	8	-2	57*	-1	113
O=C(NC1CCCC1)C(c1ccccc1)N(C(=O)c1csnn1)c1ccccc1F (configuration not stated)	13	-2	2	-2	91
COc1cc2c(cc1OC)C(C)N(C(=O)c1cc(Cl)nc(Cl)c1)CC2 (configuration not stated)	46	-3	24	-1	108
C/C(=N\NC(=O)c1cccnc1)c1ccc(OC2OCCOC2Oc2ccc(/C(C)=N/NC(=O)c3cccnc3)cc2)cc1 (configuration not stated)	36	-3	1	-1	99
CCC(C)(C)n1nnnc1C(c1ccc(O)c(OC)c1)N1CCN(c2nc3ccccc3s2)CC1 (configuration not stated)	68*	-2	-13	1	103
CC(C)c1ccccc1NC(=O)CSc1n[nH]c(=O)n1C1CC1	x	x	-13	x	105
Cc1ccc(-n2c(C)cc(C(=O)CSc3nncs3)c2C)cc1	89*	-2	8	-5	89
O=C1/C(=C/c2ccncc2)SC(=S)N1Cc1ccccc1	1	6.2*	-4	1	93
CCOC(=O)C1CCCN(S(=O)(=O)c2cc3c4c(c2)CCC(=O)N4CCC3)C1 (configuration not stated)	x	x	-7	x	95
S=c1[nH]nc(-c2cccs2)n1/N=C/c1c(Cl)cccc1Cl	52	-3	-2	0	102
Cc1ccc(Cn2cc(CCC(=O)O)c3ccccc32)cc1	18	13*	-21	5	106
CN1CCN(CCCNC(=O)c2ccc(CSCc3cccc(Cl)c3)o2)CC1	45	6.8*	x	0	97
COc1ccc(-c2nnc(SCC(=O)NC(=O)Cc3ccccc3)n2C)cc1	x	x	-8	x	91
Cc1ccc(N=c2c([N+](=O)[O-])nn(-c3ccc(Cl)cc3)n2O)cc1C	24	12*	-19	-2	102
Cc1c(C)c2ccc(OC(C)C(=O)NCc3ccccn3)cc2oc1=O (configuration not stated)	24	-4	-6	0	82
COc1cc(/C=N/NC(=O)C2=NNC(=O)C2C)ccc1O (configuration not stated)	8	-6	-8	-3	91
CCN(CC)C(=O)c1sc2nc(N3CCOCC3)c3c(c2c1N)CCCC3	80*	-4	-19	0	111
Cc1ccc2c(c1)c1ccc3c(c1n2C)C(=O)C=CC3=O	37	-1	-17	12*	x
CCOc1cc(/C=N/NC(=O)COc2ccc(C)cc2)ccc1OC(=O)c1cccs1	60*	-2	-12	2	81
COc1cccc(/C=c2\sc3nc(-c4cccs4)nn3c2=O)c1OC	71*	-2	-12	-2	107
N#Cc1c(-c2ccc(Cl)cc2)nc2n(c1=O)CCCS2	-8	-1	-9	-1	168
Cn1cnc(C(=O)NCc2ccccc2)c1C(=O)NCc1ccccc1	x	x	-4	x	102
Cc1cc(C)c2c(N)c(S(=O)c3ccc(C(C)(C)C)cc3)sc2n1 (configuration not stated)	106*	-1	-10	4	108
N#Cc1c(Nc2ccccc2)[n+]([O-])c2ccc(Cl)cc2[n+]1[O-]	x	x	-10	x	x
Cc1ccc(C2=NNC(C(O)C(O)C(O)C(O)CO)S2)cc1 (configuration not stated)	90*	-5	4	-2	115
CCn1nc([N+](=O)[O-])c2c(-c3nc4ccccc4o3)c(N)n(CCCOC)c2c1=O	96*	-2	4	-3	100
COc1ccc(N2CCN(c3ccc(NC(=O)NN)cc3)CC2)cc1	30	-2	-3	0	94
Cc1ccc(Cn2c(SCC(C)C)nc3c2c(=O)[nH]c(=O)n3C)cc1	90*	-1	-20	-2	118
CC(=O)c1c(C)[nH]c(C(=O)CN2CCN(S(=O)(=O)c3ccccc3F)CC2)c1C	x	x	-3	x	90
